{"source": "paper PMC8716398", "about": "(Biochemical and Biophysical Research Communications, 2021)", "key": {"3CLpro [1]": {"target": "T1, 3CLpro (Severe acute respiratory syndrome coronavirus 2, UniProt P0DTD1)", "type": "biochemical, SARS-CoV-2"}, "3CLpro [2]": {"target": "T1, 3CLpro", "assay": "Surface plasmon resonance", "type": "binding, SARS-CoV-2", "settings": "SPR, heterogeneous ligand model"}, "3CLpro [3]": {"target": "T1, 3CLpro", "assay": "biochemical", "type": "binding, SARS-CoV-2"}, "3CLpro of SARS-CoV-2 [4]": {"target": "T2, 3CLpro of SARS-CoV-2 (Severe acute respiratory syndrome coronavirus 2, UniProt P0DTD1)", "assay": "Analysis of inhibition type", "type": "biochemical"}, "3CLpro [5]": {"target": "T1, 3CLpro", "assay": "Isothermal titration calorimetry", "parameters": "species or system SARS-CoV-2", "settings": "KD of the secondary binding, ITC, two sets of independent sites model, 25 °C", "outline": "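ITC was run at 25 °C in 10 mM HEPES pH 7.4 containing 2% DMSO. Test compound (2 mM, syringe) was injected stepwise into 40 μM 3CLpro in the cell, with 120 s between injections. A matching titration into buffer alone was subtracted. Integrated peak areas were fitted with a two-sets-of-independent-sites model.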"}, "Proteinase K": {"target": "Proteinase K (Parengyodontium album, UniProt P06873)", "sequence (P06873 106-384)": "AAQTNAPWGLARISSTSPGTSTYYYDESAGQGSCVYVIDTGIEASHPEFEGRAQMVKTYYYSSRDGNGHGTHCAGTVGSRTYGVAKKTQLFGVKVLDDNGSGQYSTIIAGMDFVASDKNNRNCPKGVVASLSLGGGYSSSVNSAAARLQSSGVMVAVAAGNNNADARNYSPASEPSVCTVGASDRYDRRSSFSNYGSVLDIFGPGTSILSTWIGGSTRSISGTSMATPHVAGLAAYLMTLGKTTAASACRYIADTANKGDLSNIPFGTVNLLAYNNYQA", "assay": "Enzyme activity assay, hydrolytic activity of Proteinase K", "type": "biochemical"}, "Papain": {"target": "T3, Papain (Carica papaya, UniProt P00784)", "T3 sequence (P00784 134-345)": "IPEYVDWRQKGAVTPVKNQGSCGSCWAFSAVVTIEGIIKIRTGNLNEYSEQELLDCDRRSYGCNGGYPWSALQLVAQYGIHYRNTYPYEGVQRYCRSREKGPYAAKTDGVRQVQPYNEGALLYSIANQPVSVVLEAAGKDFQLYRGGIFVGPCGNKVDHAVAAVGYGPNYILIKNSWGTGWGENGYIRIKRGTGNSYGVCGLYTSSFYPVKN", "assay": "Enzyme activity assay, hydrolytic activity of Papain", "type": "biochemical"}, "3CLpro of SARS-CoV-2 [6]": {"target": "T2, 3CLpro of SARS-CoV-2", "assay": "Enzyme activity assay, hydrolytic activity of 3CLpro", "type": "biochemical"}, "[7]": {"settings": "HTS of ∼6000 compounds at 16.7 μM"}}, "note": "Like-named read-outs stand apart in the source and are kept apart here."}
{"smiles": "CCN(CC)C(=S)SSC(=S)N(CC)CC", "note": "[Disulfiram]", "values": [{"measurement": "HTS outcome (potential 3CLpro inhibitor)", "setting": "3CLpro [1]; [7]", "value": "screened out"}]}
{"smiles": "O=c1c2ccccc2[se]n1-c1ccccc1", "note": "[Ebselen]", "values": [{"measurement": "HTS outcome (potential 3CLpro inhibitor)", "setting": "3CLpro [1]", "value": "screened out"}]}
{"smiles": "O=C(O)c1ccccc1-c1c2cc(Br)c(=O)cc-2oc2[c]([Hg+])c(O)c(Br)cc12", "note": "[Merbromin]", "values": [{"measurement": "ka1", "setting": "3CLpro [2]; first set", "value": "694.6 ± 2.61", "unit": "M⁻¹ s⁻¹"}, {"measurement": "kd1", "setting": "3CLpro [2]; first set", "value": "1.25 ± 0.01 × 10^−3 s^−1"}, {"measurement": "ka2", "setting": "3CLpro [2]; second set", "value": "646.7 ± 3.98", "unit": "M⁻¹ s⁻¹"}, {"measurement": "kd2", "setting": "3CLpro [2]; second set", "value": "16.25 ± 0.08 × 10^−3 s^−1"}, {"measurement": "Kd", "setting": "3CLpro [3]", "value": "11.8 ± 0.98", "unit": "µM"}, {"measurement": "Ki", "setting": "3CLpro of SARS-CoV-2 [4]", "value": "3.93 ± 1.41", "unit": "µM"}, {"measurement": "mixed constant (Alpha)", "setting": "3CLpro of SARS-CoV-2 [4]; mixed model inhibition, global fit Eqn. (4)", "value": "3.77 ± 3.96"}, {"measurement": "Kd", "setting": "3CLpro [5]", "value": 67.8, "unit": "µM"}, {"measurement": "IC50", "setting": "Proteinase K", "value": "> 70", "unit": "µM"}, {"measurement": "IC50", "setting": "Papain", "value": 8.03, "unit": "µM"}, {"measurement": "IC50", "setting": "3CLpro of SARS-CoV-2 [6]", "value": "2.7 ± 0.17", "unit": "µM"}]}
{"smiles": "CCC(C)SSc1ncc[nH]1", "note": "(centres unmarked) [PX-12]", "values": [{"measurement": "HTS outcome (potential 3CLpro inhibitor)", "setting": "3CLpro [1]", "value": "screened out"}]}
{"smiles": "CC(C)=CC[C@@H](O)C1=CC(=O)c2c(O)ccc(O)c2C1=O", "note": "[Shikonin]", "values": [{"measurement": "HTS outcome (potential 3CLpro inhibitor)", "setting": "3CLpro [1]; [7]", "value": "screened out"}]}
{"smiles": "Cn1sc(=O)n(Cc2ccccc2)c1=O", "note": "[TDZD-8]", "values": [{"measurement": "HTS outcome (potential 3CLpro inhibitor)", "setting": "3CLpro [1]; [7]", "value": "screened out"}]}
{"smiles": "O=c1sn(-c2cccc3ccccc23)c(=O)n1Cc1ccccc1", "note": "[Tideglusib]", "values": [{"measurement": "HTS outcome (potential 3CLpro inhibitor)", "setting": "3CLpro [1]; [7]", "value": "screened out"}]}
